{"source": "paper PMC4714695", "about": "(Cancer Science, 2015)", "key": {"[1]": {"test_system": "Japanese patients with acute myeloid leukemia", "experiment": "Best response and remission duration", "type": "in vivo, human", "method_in_brief": "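Same patients and dosing: 2-h IV infusion on days 1 and 15 of 28-day cycles, at 350, 400 or 450 mg. Best response (CR, CRi, PR) and remission duration judged by International Working Group and European Leukemia Net criteria. Assessed in peripheral blood and bone marrow, with imaging added for extramedullary disease. Efficacy cut-off 12 March 2015.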"}, "[2]": {"test_system": "PLK2", "settings": "compared with PLK1; cited from earlier work"}, "[3]": {"test_system": "Japanese patients with acute myeloid leukemia", "experiment": "Electrocardiogram QTcF assessment", "type": "in vivo, human"}, "[4]": {"test_system": "Japanese patients with acute myeloid leukemia", "experiment": "Adverse events graded by CTCAE version 3.0", "type": "in vivo, human", "method_in_brief": "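Adults with relapsed/refractory or untreated AML unfit for standard induction, ECOG ≤2. Test compound given as a 2-h IV drip infusion on days 1 and 15 of 28-day cycles, at 350, 400 or 450 mg per administration. AEs from all cycles graded by CTCAE v3.0 and tabulated per dose cohort by MedDRA system organ class, preferred term and grade, with drug causality assigned. Safety cut-off 6 June 2014.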"}, "[5]": {"settings": "350 mg (n = 7), irrespective of relationship"}, "[6]": {"settings": "400 mg (n = 4), irrespective of relationship"}}, "data": [{"smiles": "CC[C@@H]1C(=O)N(C)c2cnc(Nc3ccc(C(=O)N[C@H]4CC[C@H](N5CCN(CC6CC6)CC5)CC4)cc3OC)nc2N1C(C)C", "note": "[Volasertib]", "values": [{"measurement": "Best overall response CR, patients", "setting": "[1]; 350 mg (n = 7)", "value": 1, "unit": "n"}, {"measurement": "Best overall response PD, patients", "setting": "[1]; 350 mg (n = 7)", "value": 3, "unit": "n"}, {"measurement": "Best overall response SD, patients", "setting": "[1]; 350 mg (n = 7)", "value": 3, "unit": "n"}, {"measurement": "Patients with CR/CRi", "setting": "[1]; 350 mg (n = 7)", "value": 1, "unit": "n"}, {"measurement": "Best overall response CR, patients", "setting": "[1]; 350 mg (n = 7), listed as volasertib", "value": "One of seven patients"}, {"measurement": "Remission duration, median (range)", "setting": "[1]; 350 mg, 1 patient with CR/CRi", "value": 358, "unit": "days"}, {"measurement": "Best overall response CRi, patients", "setting": "[1]; 400 mg (n = 4)", "value": 2, "unit": "n"}, {"measurement": "Best overall response SD, patients", "setting": "[1]; 400 mg (n = 4)", "value": 2, "unit": "n"}, {"measurement": "Patients with CR/CRi", "setting": "[1]; 400 mg (n = 4)", "value": 2, "unit": "n"}, {"measurement": "Best overall response CRi, patients", "setting": "[1]; 400 mg (n = 4), listed as volasertib", "value": "two of four patients"}, {"measurement": "Remission duration, median (range)", "setting": "[1]; 400 mg, 2 patients with CR/CRi", "value": "72 (70–74) days"}, {"measurement": "Best overall response CR, patients", "setting": "[1]; 450 mg (n = 8)", "value": 2, "unit": "n"}, {"measurement": "Best overall response CRi, patients", "setting": "[1]; 450 mg (n = 8)", "value": 1, "unit": "n"}, {"measurement": "Best overall response PD, patients", "setting": "[1]; 450 mg (n = 8)", "value": 1, "unit": "n"}, {"measurement": "Best overall response PR, patients", "setting": "[1]; 450 mg (n = 8)", "value": 1, "unit": "n"}, {"measurement": "Best overall response SD, patients", "setting": "[1]; 450 mg (n = 8)", "value": 3, "unit": "n"}, {"measurement": "Patients with CR/CRi", "setting": "[1]; 450 mg (n = 8)", "value": 3, "unit": "n"}, {"measurement": "Remission duration, median (range)", "setting": "[1]; 450 mg, 3 patients with CR/CRi", "value": "96 (56–262) days"}, {"measurement": "Best overall response CR, patients", "setting": "[1]; Total (N = 19)", "value": 3, "unit": "n"}, {"measurement": "Best overall response CR, share of patients", "setting": "[1]; Total (N = 19)", "value": 15.8, "unit": "%"}, {"measurement": "Best overall response CRi, patients", "setting": "[1]; Total (N = 19)", "value": 3, "unit": "n"}, {"measurement": "Best overall response CRi, share of patients", "setting": "[1]; Total (N = 19)", "value": 15.8, "unit": "%"}, {"measurement": "Best overall response PD, patients", "setting": "[1]; Total (N = 19)", "value": 4, "unit": "n"}, {"measurement": "Best overall response PD, share of patients", "setting": "[1]; Total (N = 19)", "value": 21.1, "unit": "%"}, {"measurement": "Best overall response PR, patients", "setting": "[1]; Total (N = 19)", "value": 1, "unit": "n"}, {"measurement": "Best overall response PR, share of patients", "setting": "[1]; Total (N = 19)", "value": 5.3, "unit": "%"}, {"measurement": "Best overall response SD, patients", "setting": "[1]; Total (N = 19)", "value": 8, "unit": "n"}, {"measurement": "Best overall response SD, share of patients", "setting": "[1]; Total (N = 19)", "value": 42.1, "unit": "%"}, {"measurement": "Patients achieving best response of CR, CRi or PR", "setting": "[1]; Total (N = 19)", "value": 36.8, "unit": "%"}, {"measurement": "Patients with CR/CRi", "setting": "[1]; Total (N = 19)", "value": 6, "unit": "n"}, {"measurement": "Remission duration, median (range)", "setting": "[1]; Total, 6 patients with CR/CRi", "value": "85 (56–358) days"}, {"measurement": "Remission duration, median (range)", "setting": "[1]; Total, 6 patients with CR/CRi, listed as volasertib", "value": 85, "unit": "days"}, {"measurement": "Patients achieving best response of CR, CRi or PR", "setting": "[1]; out of 19 treated patients", "value": 7, "unit": "patients"}, {"measurement": "Duration for which CR was maintained in one patient", "setting": "[1]; person, primary refractory M2 de novo AML, complex karyotype, CR after cycle 3", "value": 358, "unit": "days"}, {"measurement": "Inhibition of PLK2", "setting": "[2]", "value": "to a lesser extent"}, {"measurement": "Patients with >60 ms QTcF increase at end of infusion versus prior to infusion", "setting": "[3]; 450 mg cohort 3 only", "value": "two patients"}, {"measurement": "QTcF intervals >500 ms", "setting": "[3]; all cohorts", "value": "No QTcF intervals >500 ms were reported"}, {"measurement": "Time of maximum increase in mean QTcF interval after start of infusion", "setting": "[3]; all dose cohorts", "value": 2, "unit": "h"}, {"measurement": "Clinically relevant abnormalities in cardiologic assessment", "setting": "[3]; any cohort, during treatment", "value": "No patients in any cohort developed clinically relevant abnormalities"}, {"measurement": "Time by which mean QTcF returned to near baseline", "setting": "[3]; post-dosing, all dose cohorts", "value": "≤ 24", "unit": "h"}, {"measurement": "Blood creatinine increased, all grades, patients", "setting": "[4]; [5]", "value": 1, "unit": "n"}, {"measurement": "Decreased appetite, all grades, patients", "setting": "[4]; [5]", "value": 5, "unit": "n"}, {"measurement": "Decreased appetite, grade 3, patients", "setting": "[4]; [5]", "value": 1, "unit": "n"}, {"measurement": "Epistaxis, all grades, patients", "setting": "[4]; [5]", "value": 1, "unit": "n"}, {"measurement": "Fatigue, all grades, patients", "setting": "[4]; [5]", "value": 1, "unit": "n"}, {"measurement": "Febrile neutropenia, all grades, patients", "setting": "[4]; [5]", "value": 5, "unit": "n"}, {"measurement": "Febrile neutropenia, grade 3, patients", "setting": "[4]; [5]", "value": 5, "unit": "n"}, {"measurement": "Hyperuricemia, all grades, patients", "setting": "[4]; [5]", "value": 3, "unit": "n"}, {"measurement": "Hypoalbuminemia, all grades, patients", "setting": "[4]; [5]", "value": 2, "unit": "n"}, {"measurement": "Hypokalemia, all grades, patients", "setting": "[4]; [5]", "value": 3, "unit": "n"}, {"measurement": "Hypokalemia, grade 3, patients", "setting": "[4]; [5]", "value": 1, "unit": "n"}, {"measurement": "Infection, all grades, patients", "setting": "[4]; [5]", "value": 2, "unit": "n"}, {"measurement": "Infection, grade 3, patients", "setting": "[4]; [5]", "value": 2, "unit": "n"}, {"measurement": "Nausea, all grades, patients", "setting": "[4]; [5]", "value": 1, "unit": "n"}, {"measurement": "Neutropenia, all grades, patients", "setting": "[4]; [5]", "value": 1, "unit": "n"}, {"measurement": "Neutropenia, grade 4, patients", "setting": "[4]; [5]", "value": 1, "unit": "n"}, {"measurement": "Pyrexia, all grades, patients", "setting": "[4]; [5]", "value": 2, "unit": "n"}, {"measurement": "Sepsis, all grades, patients", "setting": "[4]; [5]", "value": 2, "unit": "n"}, {"measurement": "Sepsis, grade 3, patients", "setting": "[4]; [5]", "value": 2, "unit": "n"}, {"measurement": "Stomatitis, all grades, patients", "setting": "[4]; [5]", "value": 2, "unit": "n"}, {"measurement": "Vomiting, all grades, patients", "setting": "[4]; [5]", "value": 1, "unit": "n"}, {"measurement": "Patients reporting grade 4 AE", "setting": "[4]; 350 mg cohort 1, neutropenia and thrombocytopenia", "value": "one of seven patients"}, {"measurement": "Blood creatinine increased, all grades, patients", "setting": "[4]; [6]", "value": 2, "unit": "n"}, {"measurement": "Decreased appetite, all grades, patients", "setting": "[4]; [6]", "value": 1, "unit": "n"}, {"measurement": "Epistaxis, all grades, patients", "setting": "[4]; [6]", "value": 2, "unit": "n"}, {"measurement": "Fatigue, all grades, patients", "setting": "[4]; [6]", "value": 3, "unit": "n"}, {"measurement": "Febrile neutropenia, all grades, patients", "setting": "[4]; [6]", "value": 3, "unit": "n"}, {"measurement": "Febrile neutropenia, grade 3, patients", "setting": "[4]; [6]", "value": 3, "unit": "n"}, {"measurement": "Nausea, all grades, patients", "setting": "[4]; [6]", "value": 2, "unit": "n"}]}]}
